# Tests used:
# [1] = test system: Aspergillus terreus; experiment: Antifungal activity against Aspergillus terreus 05-202844 after 24 to 72 hrs by broth microdilution method; type: functional
# Method in brief: (§1)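 Broth microdilution MIC per CLSI M27-A3 (yeasts) or M38-A2 (molds). RPMI 1640 with L-glutamine, without bicarbonate, buffered to pH 7.0 with 0.165 M MOPS. Final test range for the compounds was 0.175–87.5 μM. Incubation at 35°C with visual reading at 24–72 h. MIC was the lowest concentration giving 100% inhibition versus the growth control (azoles 50% or 100%, by organism). Each isolate was run in duplicate in two independent experiments.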
# [2] = test system: Rhizopus arrhizus; experiment: Antifungal activity against Rhizopus oryzae 05-203111 after 24 to 72 hrs by broth microdilution method; type: functional
# Method in brief: (§2)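 Mold isolates subcultured on potato dextrose agar, then tested by CLSI M38-A2 broth microdilution in RPMI 1640 (L-glutamine, no bicarbonate) buffered to pH 7.0 with 0.165 M MOPS. Compounds were dissolved in water and tested at a final 0.175–87.5 μM. Plates were incubated at 35°C. MIC was read visually as the lowest concentration giving 100% inhibition versus the growth control. Each isolate was run in duplicate in two independent experiments.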
# [3] = test system: Exophiala spinifera; experiment: Antifungal activity against Exophiala spinifera 03-200803 after 24 to 72 hrs by broth microdilution method; type: functional; method in brief: as §2
# [4] = test system: Lomentospora prolificans; experiment: Antifungal activity against Scedosporium prolificans 05-203060 after 24 to 72 hrs by broth microdilution method; type: functional; method in brief: as §2
# [5] = test system: Pichia kudriavzevii; experiment: Antifungal activity against Candida krusei ATCC 6258 after 24 to 72 hrs by broth microdilution method; type: functional; method in brief: as §1
# [6] = test system: Aspergillus flavus; experiment: Antifungal activity against Aspergillus flavus 05-203758 after 24 to 72 hrs by broth microdilution method; type: functional; method in brief: as §1
# [7] = test system: Clavispora lusitaniae; experiment: Antifungal activity against Candida lusitaniae after 24 to 72 hrs by broth microdilution method; type: functional; method in brief: as §1
# [8] = test system: Fusarium solani; experiment: Antifungal activity against Fusarium solani 04-203102 after 24 to 72 hrs by broth microdilution method; type: functional; method in brief: as §2
# [9] = test system: Cryptococcus gattii species complex; experiment: Antifungal activity against Cryptococcus gattii after 24 to 72 hrs by broth microdilution method; type: functional, Cryptococcus bacillisporus; method in brief: as §1
# [10] = test system: Candida parapsilosis; experiment: Antifungal activity against Candida parapsilosis 04-202398 after 24 to 72 hrs by broth microdilution method; type: functional; details: Lodderomyces parapsilosis; method in brief: as §1
# [11] = test system: Cryptococcus gattii species complex; experiment: Antifungal activity against Cryptococcus gattii 05-200122 after 24 to 72 hrs by broth microdilution method; type: functional, Cryptococcus bacillisporus; method in brief: as §1
# [12] = test system: Pichia kudriavzevii; experiment: Antifungal activity against Candida krusei 04-202328 after 24 to 72 hrs by broth microdilution method; type: functional; method in brief: as §1
# [13] = Antifungal activity against Paecilomyces lilacinus 05-200601 after 24 to 72 hrs by broth microdilution method; type: functional; details: Purpureocillium lilacinum; method in brief: as §2
# [14] = Toxicity against human erythrocytes assessed as hemolysis; type: cell-based, Erythrocyte
# [15] = test system: Cryptococcus neoformans; experiment: Antifungal activity against Cryptococcus neoformans 05-202523 after 24 to 72 hrs by broth microdilution method; type: functional; method in brief: as §1
# [16] = test system: Meyerozyma guilliermondii; experiment: Antifungal activity against Candida guilliermondii after 48 to 72 hrs; type: functional; details: for MFC: Meyerozyma guilliermondii
# Method in brief: (§3)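 MFC: after the MIC read, 30-μl aliquots from each well without visible growth were plated onto Sabouraud dextrose agar and incubated at 35°C. Reading was at 48–72 h for yeasts and up to 7 days for molds. MFC was the lowest concentration with no colonies.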
# [17] = test system: Cryptococcus neoformans; experiment: Antifungal activity against Cryptococcus neoformans after 24 to 72 hrs by broth microdilution method; type: functional; method in brief: as §1
# [18] = test system: Candida dubliniensis; experiment: Antifungal activity against Candida dubliniensis after 24 to 72 hrs by broth microdilution method; type: functional; method in brief: as §1
# [19] = test system: Aspergillus fumigatus; experiment: Antifungal activity against Aspergillus fumigatus 05-203114 after 24 to 72 hrs by broth microdilution method; type: functional; method in brief: as §1
# [20] = test system: Candida albicans; experiment: Antifungal activity against Candida albicans after 24 to 72 hrs by broth microdilution method; type: functional
# Method in brief: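 CLSI M27-A3 broth microdilution for yeasts in RPMI 1640 with L-glutamine and no bicarbonate, buffered with 0.165 M MOPS to pH 7.0. Compounds were dissolved in water and tested at 0.175–87.5 μM final, 35°C. MIC was read visually at 24–72 h as 100% inhibition versus growth control. For MFC, 30 μl from clear wells went onto SDA at 35°C for 48–72 h, reading the lowest concentration without colonies. Duplicates, two independent runs.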
# [21] = test system: Candida albicans; experiment: Antifungal activity against Candida albicans after 48 to 72 hrs; type: functional; details: for MFC: Candida albicans; method in brief: as §3
# [22] = test system: Candida tropicalis; experiment: Antifungal activity against Candida tropicalis 04-202361 after 24 to 72 hrs by broth microdilution method; type: functional; method in brief: as §1
# [23] = test system: Meyerozyma guilliermondii; experiment: Antifungal activity against Candida guilliermondii after 24 to 72 hrs by broth microdilution method; type: functional; method in brief: as §1
# [24] = test system: Nakaseomyces glabratus; experiment: Antifungal activity against Candida glabrata after 24 to 72 hrs by broth microdilution method; type: functional; method in brief: as §1
# [25] = test system: Aspergillus flavus; experiment: Antifungal activity against Aspergillus flavus ATCC 204304 after 24 to 72 hrs by broth microdilution method; type: functional; method in brief: as §1
# [26] = test system: Lichtheimia corymbifera; experiment: Antifungal activity against Absidia corymbifera 04-200170 after 24 to 72 hrs by broth microdilution method; type: functional; method in brief: as §1
# [27] = test system: Pichia kudriavzevii; experiment: Antifungal activity against Candida krusei after 24 to 72 hrs by broth microdilution method; type: functional; method in brief: as §1
# [28] = test system: Candida tropicalis; experiment: Antifungal activity against Candida tropicalis after 24 to 72 hrs by broth microdilution method; type: functional; method in brief: as §1
# [29] = test system: Cryptococcus neoformans; experiment: Antifungal activity against Cryptococcus neoformans ATCC 90112 after 24 to 72 hrs by broth microdilution method; type: functional; method in brief: as §1
# [30] = test system: Candida albicans; experiment: Antifungal activity against Candida albicans ATCC 90028 after 24 to 72 hrs by broth microdilution method; type: functional; method in brief: as §1
# [31] = test system: Nakaseomyces glabratus; experiment: Antifungal activity against Candida glabrata 04-202345 after 24 to 72 hrs by broth microdilution method; type: functional; method in brief: as §1
# [32] = test system: Rhizopus arrhizus; experiment: Antifungal activity against Rhizopus oryzae 05-203111 after 48 to 72 hrs; type: functional
# Method in brief: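 After the broth microdilution MIC read, suspension from every well without visible growth was plated onto Sabouraud dextrose agar and incubated at 35°C, up to 7 days for molds. MFC was taken as the lowest drug concentration with no colonies.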
# [33] = test system: Candida parapsilosis; experiment: Antifungal activity against Candida parapsilosis after 48 to 72 hrs; type: functional; details: for MFC: Lodderomyces parapsilosis; method in brief: as §3
# [34] = Antifungal activity against Exophiala jeanselmei 03-200268 after 24 to 72 hrs by broth microdilution method; type: functional; method in brief: as §1
# [35] = test system: Cryptococcus neoformans; experiment: Antifungal activity against Cryptococcus neoformans 05-202523 after 48 to 72 hrs; type: functional; method in brief: as §3
structure (smiles),measurement,setting,value
CCCCCc1cc[n+](CCCCCCCCCCCC[n+]2ccc(CCCCC)cc2)cc1.[Cl-].[Cl-],MIC,[1],5.9 µg/mL
same,MIC,[2],1.48 µg/mL
same,MIC,[3],0.37 µg/mL
same,MIC,[4],1.48 µg/mL
same,MIC,[5],5.9 µg/mL
same,MIC,[6],47.3 µg/mL
same,MIC,[7],0.86 µg/mL
same,MIC50,[7],0.75 µg/mL
same,MIC90,[7],1.48 µg/mL
same,MIC,[8],47.3 µg/mL
same,MIC,[9],1.06 µg/mL
same,MIC50,[9],0.75 µg/mL
same,MIC90,[9],1.48 µg/mL
same,MIC,[10],47.3 µg/mL
same,MIC,[11],0.74 µg/mL
same,MIC,[12],11.8 µg/mL
same,MIC,[13],> 47.3 µg/mL
same,HC50,[14],> 129 µM
same,IC50,[14],> 48 µM
same,MIC,[15],47.3 µg/mL
same,MFC50,[16],0.75 µg/mL
same,MFC90,[16],0.75 µg/mL
same,MFC,[16],0.38 µg/mL
same,MIC,[17],2.41 µg/mL
same,MIC50,[17],1.48 µg/mL
same,MIC90,[17],5.91 µg/mL
same,MIC,[18],0.805 µg/mL
same,MIC50,[18],0.75 µg/mL
same,MIC90,[18],0.75 µg/mL
same,MIC,[19],47.3 µg/mL
same,MIC50,[20],1.48 µg/mL
same,MIC90,[20],1.48 µg/mL
same,MFC50,[21],1.48 µg/mL
same,MFC90,[21],1.48 µg/mL
same,MFC,[21],0.75 µg/mL
same,MIC,[22],0.74 µg/mL
same,MIC,[23],0.569 µg/mL
same,MIC50,[23],0.38 µg/mL
same,MIC90,[23],0.75 µg/mL
same,MIC,[24],0.701 µg/mL
same,MIC50,[24],0.75 µg/mL
same,MIC90,[24],0.75 µg/mL
same,MIC,[25],23.7 µg/mL
same,MIC,[26],> 47.3 µg/mL
same,MIC,[27],2.25 µg/mL
same,MIC50,[27],2.96 µg/mL
same,MIC90,[27],5.91 µg/mL
same,MIC,[28],0.702 µg/mL
same,MIC50,[28],0.75 µg/mL
same,MIC90,[28],0.75 µg/mL
same,MIC,[29],1.48 µg/mL
same,MIC,[30],1.48 µg/mL
same,MIC,[31],1.48 µg/mL
same,MFC,[32],5.9 µg/mL
same,MFC50,[33],>47 µg/mL
same,MFC90,[33],>47 µg/mL
same,MFC,[33],> 47 µg/mL
same,MIC,[34],1.48 µg/mL
CCCCCCc1cc[n+](CCCCCCCCCCCC[n+]2ccc(CCCCCC)cc2)cc1.[Cl-].[Cl-],MIC,[1],0.79 µg/mL
same,MIC,[2],0.79 µg/mL
same,MIC,[3],1.58 µg/mL
same,MIC,[4],25.3 µg/mL
same,MIC,[5],3.2 µg/mL
same,MIC,[6],25.3 µg/mL
same,MIC,[7],1.04 µg/mL
same,MIC50,[7],0.79 µg/mL
same,MIC90,[7],1.56 µg/mL
same,MIC,[8],12.7 µg/mL
same,MIC,[9],0.79 µg/mL
same,MIC50,[9],0.79 µg/mL
same,MIC90,[9],0.79 µg/mL
same,MIC,[10],25.3 µg/mL
same,MIC,[11],0.79 µg/mL
same,MIC,[12],3.2 µg/mL
same,MIC,[13],50.7 µg/mL
same,HC50,[14],> 129 µM
same,IC50,[14],> 48 µM
same,MIC,[15],6.3 µg/mL
same,MFC50,[16],0.79 µg/mL
same,MFC90,[16],1.56 µg/mL
same,MFC,[16],0.39 µg/mL
same,MIC,[17],1.19 µg/mL
same,MIC50,[17],0.79 µg/mL
same,MIC90,[17],3.11 µg/mL
same,MIC,[18],0.739 µg/mL
same,MIC50,[18],0.79 µg/mL
same,MIC90,[18],0.79 µg/mL
same,MIC,[19],12.7 µg/mL
same,MIC,[20],1.56 µg/mL
same,MIC50,[20],1.56 µg/mL
same,MIC90,[20],1.56 µg/mL
same,MFC50,[21],1.56 µg/mL
same,MFC90,[21],1.56 µg/mL
same,MFC,[21],1.56 µg/mL
same,MIC,[22],0.79 µg/mL
same,MFC,[35],25.3 µg/mL
same,MIC,[23],0.789 µg/mL
same,MIC50,[23],0.79 µg/mL
same,MIC90,[23],1.56 µg/mL
same,MIC,[24],0.739 µg/mL
same,MIC50,[24],0.79 µg/mL
same,MIC90,[24],0.79 µg/mL
same,MIC,[25],12.7 µg/mL
same,MIC,[26],50.7 µg/mL
same,MIC,[27],1.36 µg/mL
same,MIC50,[27],1.56 µg/mL
same,MIC90,[27],1.56 µg/mL
same,MIC,[28],1.18 µg/mL
same,MIC50,[28],1.56 µg/mL
same,MIC90,[28],1.56 µg/mL
same,MIC,[29],0.79 µg/mL
same,MIC,[30],0.79 µg/mL
same,MIC,[31],0.79 µg/mL
same,MFC50,[33],49.5 µg/mL
same,MFC90,[33],49.5 µg/mL
same,MFC,[33],24.9 µg/mL
same,MIC,[34],0.79 µg/mL

# Source: ChEMBL document CHEMBL1629527, “In vitro antifungal activities of bis(alkylpyridinium)alkane compounds against pathogenic yeasts and molds” (Antimicrob Agents Chemother, 2010)
